Assay results taken from article PMC11015380 (Heliyon, 2024).

Legend:
Hek293 (Normal) = experiment: WST cell viability assay, Hek293 cells; format: cell-based; conditions: Homo sapiens, HEK293, 72 h, read-out: IC50 Hek293 (Normal)
AsPC1 (G12D) = experiment: WST cell viability assay, AsPC1 cells; format: cell-based; conditions: Homo sapiens, ASPC1, 72 h, read-out: IC50 AsPC1 (G12D)
AGS (G12D) = experiment: WST cell viability assay, AGS cells; format: cell-based; conditions: Homo sapiens, 72 h, read-out: IC50 AGS (G12D)
SNU1197 (G12D) = experiment: WST cell viability assay, SNU1197 cells; format: cell-based; conditions: 72 h, read-out: IC50 SNU1197 (G12D)
[1] = system: MKN1 (KRAS wild-type) cells; experiment: Annexin V-FITC/PI apoptosis detection assay, MKN1 cells; format: cell-based; conditions: MKN1, 0, 2.5, and 5 μM, 24 h, flow cytometry
Summary of the method: (§1)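 AGS or MKN1 cells were seeded at 3–5 × 10^5 cells/well in 6-well plates and grown overnight. They were treated with test compound at 0, 2.5 or 5 μM for 24 h. Cells were harvested, PBS-washed and resuspended in 1X binding buffer.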

[2] = system: KRAS downstream proteins, including PARP, in MKN1 cells; experiment: Immunoblotting of KRAS downstream signals and PARP, MKN1 cells; format: cell-based; conditions: MKN1, 5 or 7.5 μM, 24 h
Summary of the method: (§2)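 Cells (3–5 × 10^5/well, 6-well plates) were grown overnight, then given DMSO or test compound at 5 or 7.5 μM for 24 h. Lysis was in RIPA with protease/phosphatase inhibitors, with BCA protein assay. Equal protein was run on 8–12% SDS-PAGE and transferred to nitrocellulose. Blots were blocked in 5% milk/TBST, probed overnight at 4 °C (ERK, pERK, AKT, pAKT, S6, pS6, PARP), then HRP secondary 1 h, ECL. Bands were normalised to β-actin (n = 2).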

AGS cells = experiment: Annexin V-FITC/PI apoptosis detection assay, AGS cells; format: cell-based; conditions: AGS, 0, 2.5, and 5 μM, 24 h, flow cytometry
Summary of the method: as §1

[3] = system: pERK, pAKT, pS6, cleaved PARP in AGS cells; experiment: Immunoblotting of KRAS downstream signals and PARP, AGS cells; format: cell-based; conditions: 5 or 7.5 μM, 24 h
Summary of the method: as §2

[4] = target: KRAS-GTP (active KRAS) in MKN1 cells (Homo sapiens, UniProt P01116); experiment: GST-RBD pulldown assay, MKN1 cells; format: cell-based; conditions: MKN1, 5 or 7.5 μM, 24 h
Summary of the method: (§3)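 AGS or MKN1 cells were exposed to DMSO or test compound (0, 5, 7.5 μM) for 24 h and lysed in 1X passive lysis buffer. Lysate (400 μg protein) was incubated overnight with glutathione–GST-RBD to capture GTP-bound KRAS. Pulled-down protein was immunoblotted with anti-KRAS antibody, and band intensity was quantified (n = 2).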

[5] = target: KRAS-GTP (active KRAS) in AGS cells (Homo sapiens, UniProt P01116, G12D); experiment: GST-RBD pulldown assay, AGS cells; format: cell-based; conditions: 5 or 7.5 μM, 24 h
Summary of the method: as §3

AsPC1 tumor = experiment: In vivo antitumor efficacy study, AsPC1 xenograft; design: species or system female BALB/c nude mice; conditions: 15 mg/kg i.p. once daily for 14 days
Summary of the method: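 Female BALB/c nude mice (5–6 weeks) received 5.0 × 10^6 AsPC1 cells s.c. into the right hind flank in PBS. At tumour volume >100 mm3, mice were randomised to vehicle or test compound at 15 mg/kg i.p. once daily for 14 days (10% DMSO, 40% PEG300, 5% Tween-80, 45% saline; 200 μL/mouse). Tumours were measured by caliper thrice weekly and body weight twice weekly. TGI (%) = (1 − RTVtreatment/RTVcontrol) × 100, with RTV relative to day 0.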

Row | Structure (SMILES) | IC50 (Hek293 (Normal)) | IC50 (AsPC1 (G12D)) | IC50 (AGS (G12D)) | IC50 (SNU1197 (G12D)) | apoptosis [1] | KRAS downstream proteins, including PARP, expression [2] | proportion of early (LR) and late apoptotic (UR) cells (AGS cells) | pERK, pAKT, and pS6 levels [3] | levels of cleaved PARP ([3]; versus DMSO-treated group) | KRAS-GTP protein expression [4] | KRAS-GTP levels [5] | body weight change during treatment (AsPC1 tumor) | TGI (tumor growth inhibition) (AsPC1 tumor; day 14)
1 | C#Cc1c(F)ccc2cc(O)cc(-c3ncc4c(N5CC6CCC(C5)N6)nc(OC[C@@]56CCCN5C[C@H](F)C6)nc4c3F)c12 [MRTX1133, reference compound] | 19.7 µM | 0.062 µM | 0.0065 µM | 0.037 µM | – | – | – | – | – | – | – | – | –
2 | Cl.c1ccc(CN(Cc2ccccc2)c2nc(N3CCC4(CC3)CNC4)c3ncn(Cc4ccccc4)c3n2)cc1 [PU1-1, N,N,9-tribenzyl-6-(2,7-diazaspiro[3.5]nonan-7-yl)-9H-purin-2-amine hydrogen chloride] | 9.2 ± 0.2 µM | 5.9 ± 0.3 µM | 3.2 ± 0.4 µM | 3.8 ± 0.8 µM | did not show significant apoptosis | no protein expression changes | increased | significantly decreased | significantly increased | no protein expression changes | significantly downregulated | no noticeable weight loss | 42%
3 | Cc1nc(-c2ccc(Cl)cc2)nc(N2CCC3(CC2)CNC3)c1Cc1ccccc1 [PY1-2, 7-(5-benzyl-2-(4-chlorophenyl)-6-methylpyrimidin-4-yl)-2,7-diazaspiro[3.5]nonane, 2,2,2-trifluoroacetic acid] | 9.1 ± 0.7 µM | 10.9 ± 0.4 µM | 3.3 ± 0.6 µM | – | – | – | – | – | – | – | – | – | –
